ADAM17 inh: inhibitors of human ADAM17. P78536. recombinant ADAM17, EDANS/DABCYL FRET peptide cleavage. inhibition, % at 6.95 µM. 370,000 tested, 0.83% active. AID 720648;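 active means inhibition above the mean of compounds lying between control limits plus 3 SD, set per campaign, cut at about 8.5% in these data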;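 further: 0% = DMSO-only wells as the low control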
SKN-1 inh: C. elegans SKN-1 inhibition; C. elegans VP596 Pgst-4::GFP/RFP ratio, acrylamide-induced, 24 h; inhibition, % at 21.8 µM; 360,000 tested, 0.49% active;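 active means interference check ratio from 0.5 to 1.5 plus GFP to RFP signal ratio inhibition reaching or exceeding a fixed threshold, cut at about 30% in these data, passing the limit was not always enough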
ADAM10 inh: inhibits human ADAM10 | recombinant ADAM10, EDANS/DABCYL FRET peptide cleavage, 3 h | inhibition, % at 7 µM | 370,000 tested, 0.62% active;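 active means inhibition above a per-campaign cutoff equal to the mean of compounds falling between control-based bounds plus 3 SD, cut at about 20% in these data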;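 further: 0% = DMSO wells while the 100% control is not disclosed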
Target sequence (O14672 214-748 limits assumed): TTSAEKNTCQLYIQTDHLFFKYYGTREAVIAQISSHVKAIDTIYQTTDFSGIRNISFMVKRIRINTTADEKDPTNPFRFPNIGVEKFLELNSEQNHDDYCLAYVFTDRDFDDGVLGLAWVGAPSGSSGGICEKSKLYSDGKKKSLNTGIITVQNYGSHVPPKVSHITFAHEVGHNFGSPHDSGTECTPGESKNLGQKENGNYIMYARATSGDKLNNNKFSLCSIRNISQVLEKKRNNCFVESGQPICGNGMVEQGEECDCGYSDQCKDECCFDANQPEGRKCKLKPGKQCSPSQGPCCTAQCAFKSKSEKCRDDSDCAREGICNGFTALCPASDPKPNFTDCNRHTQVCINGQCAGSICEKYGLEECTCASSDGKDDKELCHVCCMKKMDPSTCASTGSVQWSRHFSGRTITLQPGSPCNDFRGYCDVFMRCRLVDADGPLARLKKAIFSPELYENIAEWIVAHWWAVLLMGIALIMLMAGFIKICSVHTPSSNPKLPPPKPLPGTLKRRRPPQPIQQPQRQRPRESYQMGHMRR
MT1-MMP act inh: MT1-MMP (human) activation inhibition. GFP/RFP ratio change, % at 20 µM. HT1080 RFP-PRO-GFP cells, GFP/RFP ratio fluorescence, overnight; percent of plate control window, DMSO zero. 360,000 tested, 0.061% active. AID 651647;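 active means GFP/RFP ratio change of at least 30% with cell ATP level not reduced by more than half and red fluorescence within 50% of control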
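Read-out: GFP/RFP fluorescence ratio; Test system: RFP-PRO-GFP reporter HT1080 cells; Compound dosing: single-point 20 µM compound, 1% DMSO; Times: overnight compound exposure at 37 °C.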
GRIN3A LBD mod: NR3A (human) ligand-binding domain modulation; Tm shift relative to glycine control, % at 25 µM; NR3A LBD differential scanning fluorimetry, Tm shift; 0% = protein alone, 100% = glycine-bound protein; 340,000 tested, 2.5% active;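 active means melting temperature shift of at least 10% of the positive control shift, at one fixed dose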
MPTP inh: inhibitors of mitochondrial permeability transition pore; inhibition, % at 10 µM; isolated mouse mitochondria, Ca2+ swelling absorbance, 30 min; AID 602449; 360,000 tested, 1.4% active;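 active means inhibition of 50% or more, scaled per plate between neutral and stimulator controls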;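 further: 0% = DMSO wells given calcium and 100% = 1 mM EGTA wells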
Rh123 counter: mitochondrial membrane potential, counter-screen. shares compounds with MPTP inh. isolated mitochondria, Rhodamine 123 fluorescence. inhibition, % at 10 µM. 5,000 tested, 78% active; in the data active means inhibition above about 22%;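 further: 0% = DMSO vehicle and 100% = positive control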
MPTP swell DR: dose response confirmation of mitochondrial permeability transition pore inhibitors; shares compounds with MPTP inh; isolated mitochondria swelling, absorbance; IC50, µM; 780 tested, 58% active; AID 651561; in the data active means IC50 below about 20 µM
MPTP counter DR: MPTP inhibitor counter-screen activity, dose response. shares compounds with MPTP inh. isolated mitochondria counterscreen, fluorescence read-out. IC50, µM. 780 tested, 49% active; in the data active means IC50 below about 80 µM
* = called active by the depositor; i = inactive; . = no result given. The list is not random: actives were taken first. Their share in the collection is about 4.7%.

SMILES	ADAM17 inh	SKN-1 inh	ADAM10 inh	MT1-MMP act inh	GRIN3A LBD mod	MPTP inh	Rh123 counter	others
Cc1cc(C(=O)CSc2nc3ccccc3[nH]2)c(C)n1CC1CCCO1 (configuration not stated)	2	1	-8	-15	2	71*	85*
CN1CCN(c2ccc(NC(=O)c3cccc(OCc4ccccc4)c3)cc2)CC1	-1	14	2	-1	-1	107*	-17	MPTP swell DR=6.6*;MPTP counter DR=>80
Cc1ccc(CSc2nccc(-c3c(C)nc4ccccn34)n2)cc1	-10	-14	-24	-7	-1	61*	13	MPTP swell DR=i;MPTP counter DR=>80
CCOC(=O)C1=C(CSc2nc(-c3ccccc3)ccc2C#N)OC(N)=C(C#N)C1c1cccnc1 (configuration not stated)	-186	27	i	-70	-5	0	.
COc1ccccc1N1CCN(C(=O)c2cc(N3C(=O)C4C5CCC(C5)C4C3=O)ccc2Cl)CC1 (configuration not stated)	0	10	-7	-1	-8	0	.
CCCCc1c(C)c(C#N)c2[nH]c3ccccc3n2c1=O	-52	-4	-141	-6	1	83*	96*
CCCCn1c(N)c(-c2nc3ccccc3o2)c2c([N+](=O)[O-])nn(C)c(=O)c21	-17	3	-46	5	-1	1	.
CCc1noc(C)c1C(=O)OC(C)C(=O)NCc1ccc(OC)cc1 (configuration not stated)	-5	-23	-1	1	0	1	.
Cc1cccc(Nc2nnc(SCC(=O)Nc3ncc(C(F)(F)F)cc3Cl)s2)c1C	5	-2	2	0	-8	2	.
COc1ccc(NS(=O)(=O)c2ccc(-c3coc(C)n3)cc2)cc1OC	-4	6	-6	6	.	98*	83*
CC(=O)Nc1ccc(N/C=C/C(=O)c2ccco2)cc1	0	0	-4	-5	-10	-1	.
Cc1cc(C)c(O)c(-c2cc(C(=O)Nc3cccnc3)[nH]n2)c1	2	-8	5	5	7	59*	60*
CNCCC1Sc2ccccc2Oc2ccccc21 (configuration not stated)	-2	-2	-3	-28	0	61*	-6	MPTP swell DR=10*;MPTP counter DR=>80
CCc1ccc(N2C(=O)Nc3ccc(Br)cc3C2(O)C(=O)NCCN(C)C)cc1 (configuration not stated)	-3	-11	3	6	2	0	.
O=C(NC(C(=O)c1ccccc1)N1CCCCCC1)c1ccco1 (configuration not stated)	2	12	1	0	1	0	.
Cc1cc(NS(=O)(=O)c2ccc(NC(=O)NC(C)(C(F)(F)F)C(F)(F)F)cc2)no1	-7	-20	-6	2	-3	-3	.
COc1ccc(-c2cc(=Nc3ccc(C)cc3)c3ccccc3o2)cc1	-198	29	i	0	2	63*	12	MPTP swell DR=>100;MPTP counter DR=14*
CN1CCN(S(=O)(=O)c2cccc(C(=O)Nc3sc4c(c3-c3nc5ccccc5[nH]3)CCCC4)c2)CC1	-6	7	-4	-9	-11	4	.
Nc1c(Cl)ncnc1NCCO	3	-5	3	5	-2	0	.
COc1ccc(C(=O)CSc2nc3ccc([N+](=O)[O-])cc3[nH]2)cc1	3	-3	8	0	6	99*	86*
c1ccc(-c2noc(C3CCCCC3)n2)nc1	-3	1	2	-5	1	-1	.
Cc1ccc(S(=O)(=O)N(C)c2cc(S(N)(=O)=O)c(C)cc2C)cc1	-3	-20	-8	2	2	0	.
COC(=O)C1=C(NC(=O)COc2ccc3ccccc3c2)CCS1	-1	3	0	-1	-2	0	.
COc1ccc(N=Nc2ccc(O)c3ncccc23)cc1	-3	-3	-4	8	-2	2	.
O=C(c1ccc(-n2cnnn2)cc1)N(C1CCCCC1)C1CCCCC1	-1	8	6	-6	1	1	.
SMILES	ADAM17 inh	SKN-1 inh	ADAM10 inh	MT1-MMP act inh	GRIN3A LBD mod	MPTP inh	Rh123 counter	others
O=C(Cc1cccc2ccccc12)NC(NC(=S)Nc1ccccc1Cl)C(Cl)(Cl)Cl (configuration not stated)	1	21	-2	-10	19*	79*	70*
Cc1onc(-c2c(Cl)cccc2Cl)c1C(=O)NCc1ccc(S(N)(=O)=O)cc1	-3	19	-2	-1	2	0	.
O=C(CSc1nnc(CNC(=O)c2cccs2)o1)c1ccc(Cl)cc1	0	8	8	2	-2	77*	30*
N#C/C(=C(/O)CCl)c1nc2c(s1)CCc1ccccc1-2	-7	0	-24	-2	0	55*	78*
NS(=O)(=O)c1ccc(NC(=O)c2ccc(-c3ccccc3)cc2)cc1	0	1	8	4	2	-3	.
O=C1CCCC[C@@H](CO)[C@H](O)C[C@H](c2ccccc2)O1	-1	9	-4	1	.	-1	.
O=c1cc(O)c(-c2ccc(Cl)cc2)c(Cl)[nH]1	-1	-8	-1	-1	-2	2	.
O=C(CSC(=S)N1CCOCC1)c1cc2ccccc2oc1=O	.	-11	.	4	1	0	.
Cc1cc(C)cc(NC(=O)Nc2cc(S(=O)(=O)N(C)C)ccc2C)c1	-3	-8	3	2	1	64*	84*
COc1ccccc1-c1coc2cc(OC(=O)N3CCOCC3)ccc2c1=O	-4	-16	-8	0	0	1	.
ClCc1nc2ccccc2c2ccccc12	-2	26	-4	-3	1	64*	-6	MPTP swell DR=4.6*;MPTP counter DR=>80
Cc1ccc(-c2noc(CCC(=O)NCC3CCN(Cc4cccc(C)c4)CC3)n2)cc1	-3	-22	-5	1	0	67*	7	MPTP swell DR=8.8*;MPTP counter DR=24*
CCC(=O)Nc1ccc2c(c1)N(C(C)=O)c1ccccc1CC2	0	1	2	3	0	0	.
COc1ccc(NC(=S)NC(NC(=O)c2cccc(C)c2)C(Cl)(Cl)Cl)c([N+](=O)[O-])c1 (configuration not stated)	7	2	21*	12	10*	71*	64*
